# Most compounds without a hit are left out; they make up all but 2.7% or so of the library.
# PRMT1 inh – inhibitors of human PRMT1. Q99873. recombinant PRMT1, activity-based probe fluorescence polarization. inhibition, % at 2.79 µM. 370,000 tested, 1.3% active. AID 652257;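 active means inhibition above about 21% made by adding two undisclosed values, limit read from the data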
# HTRA1 inhibitor – HTRA1 (human) protease inhibition; Q92743; recombinant HTRA1, FP-rhodamine activity-based probe, fluorescence polarization; inhibition, % at 5.96 µM; 340,000 tested, 0.5% active; AID 504803; in the data active means inhibition above about 36%;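 further: 0% = enzyme with DMSO and 100% = wells lacking enzyme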
# Target sequence (Q92743 whole entry, looked up): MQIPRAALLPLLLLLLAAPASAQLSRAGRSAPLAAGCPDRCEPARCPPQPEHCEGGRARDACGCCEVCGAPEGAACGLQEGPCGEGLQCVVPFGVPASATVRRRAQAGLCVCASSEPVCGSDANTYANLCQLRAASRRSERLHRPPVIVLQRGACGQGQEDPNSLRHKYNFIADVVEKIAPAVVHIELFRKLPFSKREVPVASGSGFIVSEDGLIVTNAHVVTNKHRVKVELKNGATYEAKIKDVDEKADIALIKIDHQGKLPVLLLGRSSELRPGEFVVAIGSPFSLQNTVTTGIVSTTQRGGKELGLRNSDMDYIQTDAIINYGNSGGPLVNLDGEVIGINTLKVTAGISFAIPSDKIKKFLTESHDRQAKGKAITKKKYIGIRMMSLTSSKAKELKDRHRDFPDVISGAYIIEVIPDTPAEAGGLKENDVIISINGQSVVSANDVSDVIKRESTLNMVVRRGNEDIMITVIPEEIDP
# SIAE primary – human SIAE inhibition, primary screen | Q9HAT2 | SIAE FP-Rh probe binding, fluorescence polarization | inhibition, % at 9.66 µM | 370,000 tested, 0.69% active | AID 1053197;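 active means inhibition above a cutoff: mean of compounds within the control limits plus 3 SD of those, cut at about 17% in these data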;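 further: 0% = plate median of compound wells and 100% = probe without SIAE protein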
# TCR-CD3 inh – blocks the human TCR-CD3 interaction; TAMRA-labeled TCR probe fluorescence, biochemical; inhibition, % at 9.4 µM; 360,000 tested, 0.37% active; in the data active means inhibition above about 19%;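 further: recombinant mutant TCR 2C K166C tagged with TAMRA read by polarization; 0% = receptor in buffer alone and 100% = receptor with positive control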
# mABHD4 FP – ABHD4 (mouse) inhibition, primary FP screen; Q8VD66; purified mABHD4, FP-Rh probe fluorescence polarization; inhibition, % at 8.92 µM; 370,000 tested, 0.54% active; AID 720543;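 active means inhibition exceeding the mean over every tested compound plus 3 SD, cut at about 30% in these data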;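 further: 0% = plate median of compound wells and 100% = S159A mutant with DMSO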
#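 Doses – 8.92 µM, single dose · Material – wild-type mouse ABHD4 protein · Replication – single well per compound (singlicate) · Measure – percent inhibition of probe binding, normalized to plate controls · Schedule – 45 min compound pre-incubation plus 60 min probe step, 25 °C · Detection – fluorescence polarization with parallel and perpendicular emission, 525/598 nm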
# PRMT1 confirm – PRMT1 (human) inhibition, FP confirmation. recombinant His-PRMT1, activity-based probe fluorescence polarization. shares compounds with PRMT1 inh. 3,300 tested, 42% active. inhibition, % at 2.79 µM;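 active means mean inhibition across replicates above the hit cutoff derived for the earlier primary screen, cut at about 22% in these data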
# An asterisk follows results filed as active; . = no result given.
SMILES,PRMT1 inh,HTRA1 inhibitor,SIAE primary,TCR-CD3 inh,mABHD4 FP,PRMT1 confirm
CC(C)CCc1noc(CN2CCN(c3ccc(Cl)cn3)CC2)n1,-2.4,2.5,-2.2,7.6,2.2,.
O=C1CCC(C(=O)OCC(=O)c2ccccc2)N1 (centres undefined),2.5,2.6,-4.8,-8.1,4.3,.
Cc1ccc(C(=O)N2CCC(C(=O)NCc3ccco3)CC2)cc1,-3.5,5.3,0.5,-3.6,-4.2,.
COc1ccc(CNS(=O)(=O)c2cc(Cl)ccc2N2CC[C@@H](O)C2)cc1,-1.1,.,2.4,1.9,-6.3,.
Nc1ccc2c3c(cccc13)-c1ccccc1-2,57.6*,29.0,10.2,2.7,22.6,60.6*
Fc1cccc(Cc2c(-c3ccco3)nc3c4ccccc4ccn23)c1,29.8*,.,0.0,-6.3,-5.8,10.0
COc1ccc(-n2ccnc(SCC(=O)NCc3ccc(C)cc3)c2=O)cc1Cl,35.5*,-0.7,5.2,6.8,5.0,20.9
Cc1ccccc1C1CCC2(CC1)CCN(CC[C@@H](O)c1ccccc1)C2=O (some centres undefined),-1.7,.,-3.2,.,-13.5,.
C/C(N)=C(/C#N)C(=O)CSc1nc2scc(-c3ccccc3)c2c(=O)n1C,1.1,-5.2,-2.4,9.2,0.1,.
CCOC(=O)c1c(SCCN2CCCCC2)n(-c2ccccc2)c(=S)n(-c2ccccc2)c1=O,31.3*,2.8,-4.7,-4.1,1.7,4.2
O=C(Nc1ccc(N2CCOCC2)c(S(=O)(=O)Nc2ccccc2Cl)c1)c1ccccc1,3.0,-62.9,-37.8,-3.9,-25.1,.
COc1ccccc1-[n+]1c(C)cc(/C=C2\Sc3ccccc3N2C)cc1C,25.5*,1.4,8.6,-3.4,3.6,-10.2
CCCCN1C(C(=O)Nc2ncccn2)=C(O)c2ccccc2S1(=O)=O,5.5,5.3,-7.4,-2.9,4.6,.
COC(=O)CSc1nc(SC)nc2c1sc1nc(-c3ccco3)c3c(c12)CC(C)(C)OC3,4.0,-3.0,0.1,-0.5,-1.6,.
Cc1cc(O)c(C2=Nc3ccccc3SC(c3ccc(Cl)cc3)C2)c(=O)o1 (centres undefined),37.2*,0.1,-3.7,-8.3,-11.6,9.6
COc1ccc(-c2nc3c(s2)CN(S(C)(=O)=O)CC3)cc1OC,35.1*,5.0,-5.0,-4.8,-4.8,3.5
O=C1Nc2ccccc2C(=O)C1(Cl)Cc1ccccc1 (centres undefined),93.0*,-0.3,-4.8,-2.5,3.4,87.3*
NC(=O)c1ncn([C@@H]2O[C@H](C(=O)N3CCN(CC(=O)Nc4ccccn4)CC3)[C@@H](O)[C@H]2O)n1,2.3,.,7.3,-6.2,2.9,.
Nc1ncnc2c1ncn2[C@@H]1O[C@H](C(=O)N[C@@H](CCc2ccccc2)C(=O)N2CCN(C(=O)N3CCCCC3)CC2)[C@@H](O)[C@H]1O,0.3,.,2.2,1.9,3.5,.
NC(=O)CSc1nc2scc(-c3ccco3)c2c(=O)n1-c1ccccc1,76.1*,15.8,6.7,2.0,-7.8,9.1
CC(C)(C)n1nnnc1C(c1ccncc1)N1CCN(c2ccc(O)cc2)CC1 (centres undefined),27.1*,3.5,1.9,-3.2,23.6,3.7
COc1cccc(N2C(=O)CC(N3CCC(C(N)=O)(N4CCCCC4)CC3)C2=O)c1 (centres undefined),53.6*,-3.1,-2.6,-10.9,-8.0,1.7
COCCNC(=O)c1ccc(C)c(S(=O)(=O)Nc2ccc(C)cc2)c1,35.9*,10.1,2.5,5.6,-3.3,0.1
Cc1ccc(CNC(=O)OC(C)(C)C)c(/C=C/S(=O)(=O)NCCc2ccccc2)c1,29.0*,.,1.1,.,-23.7,1.7
CCOc1cc(C(c2c(O)nc(SC)[nH]c2=O)c2c(O)nc(SC)[nH]c2=O)ccc1O,49.3*,.,2.2,-6.3,8.4,41.2*
SMILES,PRMT1 inh,HTRA1 inhibitor,SIAE primary,TCR-CD3 inh,mABHD4 FP,PRMT1 confirm
CC(=O)Nc1ccc(S(=O)(=O)NCC(=O)NNC(=O)COc2c(C)cccc2C)cc1,-0.3,5.9,-4.2,0.8,4.1,.
O=C(CSc1nc2scc(-c3ccco3)c2c(=O)n1-c1ccccc1)N1CCOCC1,4.0,1.7,5.7,6.8,-6.4,.
COc1ccccc1NC(=O)CSC(N)=O,81.0*,-0.3,9.1,1.7,1.0,93.5*
COc1ccc(CNC(=O)c2cc(S(=O)(=O)N3CCCCC3)ccc2N2CCOCC2)cc1OC,1.6,7.6,-5.0,3.0,5.7,.
CCN(C(=O)C=Cc1ccco1)c1ccccc1,31.3*,-0.8,-0.3,-8.2,-5.0,6.4
CCOc1ccc(N2C(=O)CC(N3CCC(NC(=O)Nc4ccccc4)CC3)C2=O)cc1 (centres undefined),64.3*,-1.1,0.8,5.1,1.6,5.9
Cc1ccc(F)c(S(=O)(=O)NC(=O)C2(C)CCN2C(=O)Cc2cccs2)c1 (centres undefined),4.5,.,1.5,0.3,-2.7,.
COC(=O)c1nn(-c2ccc(OC)cc2)c(=O)c2c(N)sc(C)c12,24.9*,-1.6,4.7,-6.7,-7.7,-0.4
Cc1ccc(-c2nc3ncccn3c2Nc2ccccc2C)o1,42.1*,-1.9,16.2,3.1,8.0,12.7
CC(=O)Nc1ccc(N2CCN(c3ccc(F)cc3)CC2)cc1,-1.2,3.4,-2.9,2.1,-4.4,.
O=C1CC(N2CCCCCC2)C(=O)N1c1ccc(F)cc1 (centres undefined),41.3*,1.9,1.2,-3.7,8.6,29.1*
C=CCn1c(Sc2ncc([N+](=O)[O-])s2)n[nH]c1=O,74.5*,5.5,7.2,-3.4,7.3,61.1*
CCNc1ncnc2c1cnn2C1CCCO1 (centres undefined),-4.1,-6.2,-1.3,4.7,-5.9,.
O=C1CCCCC1Nc1ccc2ccccc2c1 (centres undefined),2.0,3.0,2.2,0.4,2.4,.
O=C(Cn1nnc(N2CCCCC2)n1)NN=Cc1ccccc1O,-1.4,.,1.3,-5.2,-6.7,.
CCc1ccc(N2C(=O)CN(Cc3cccs3)C2=S)cc1,-1.2,-8.2,-1.5,4.7,-2.4,.
CC(=O)C(=Nc1cccc(Cl)c1)NNc1ccccc1C,83.1*,0.5,5.0,1.6,28.7,2.8
COC(=O)c1c(NC(=O)CN2C(=O)C(=O)N(CC(C)C)C2=O)sc2c1CCCCC2,57.8*,-14.3,0.1,-1.1,1.9,8.4
Cc1ccccc1Nc1n[nH]c(=S)s1,36.3*,7.5,4.2,4.6,-2.6,5.7
COc1ccccc1-n1c(SCc2cc(=O)oc3cc(O)ccc23)nc2ccccc2c1=O,1.8,-56.5,-32.3,-6.1,-38.7,.
CC(C)Nc1nnc(Sc2ccc(Cl)cc2[N+](=O)[O-])s1,3.1,-6.6,-6.2,6.2,8.2,.

# Screening results from PubChem BioAssay.
